Test [1] relates to Mus musculus. Put plainly: The compound was evaluated for the mouse active Arthus (MAA) reaction activity for peroral screening dose of 150 mg/kg in mouse. The format is functional. Particulars: route oral.
The test system of test [2] is Cavia porcellus. Put plainly: Tested in delayed hypersensitivity skin reaction (DHSR) after subcutaneous administration, activity reported as percent inhibition of erythema/induration of lesion; 15/7. The class given is functional.
Test [3] deals with Mus musculus. Put plainly: Inhibition of Mouse Active Arthus reaction following 150 mg/Kg i.p.; 41-60% inhibition. The format is functional. To be noted: for inhibition in vivo at 150 mg/kg: Mus musculus, ip.
The subject of test [4] is Cavia porcellus. Put plainly: Tested in delayed hypersensitivity skin reaction (DHSR) after subcutaneous administration, activity reported as percent inhibition of erythema/induration of lesion; 21/6. The format is functional.
Test [5] has as its system Mus musculus. Put plainly: Inhibition of Mouse active Arthus (MAA) reaction activity was determined for peroral dose of 150 mg/kg in mouse; 21-30%. The format is functional. To be noted: route oral.
The test system of test [6] is Cavia porcellus. Put plainly: The compound was evaluated for the delayed hypersensitivity skin reaction (DHSR) activity after subcutaneous administration; 14/36.
Test [7] has as its system Mus musculus. Put plainly: Inhibition of Mouse active Arthus (MAA) reaction activity was determined for an ip dose of 150 mg/kg in mouse; 21-30%. The format is functional. Particulars: route intraperitoneal.
In test [8] the test system is Cavia porcellus. Put plainly: The compound was evaluated for the delayed hypersensitivity skin reaction (DHSR) activity after subcutaneous administration; 0/0.
The test system of test [9] is Mus musculus. Put plainly: The compound was evaluated for the mouse active Arthus (MAA) reaction activity for an ip dose of 150 mg/kg in mouse. The class given is functional. Particulars: route intraperitoneal. In a few lines:
(§1)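 CD-1 mice were sensitized ip with a 1:1 Freund's complete adjuvant emulsion containing BSA in saline, 5 weeks before challenge. Compound was suspended in 1% Na CMC in pyrogen-free saline and given as one ip or oral dose 1 h before skin challenge with BSA. Screening doses were 150 mg/kg ip and 300 mg/kg po, with some at 75 or 50 mg/kg ip. Lesions were excised 3.5 h after challenge and weighed against controls.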

In test [10] the test system is Cavia porcellus. Put plainly: The compound was evaluated for the delayed hypersensitivity skin reaction (DHSR) activity after subcutaneous administration; 11/33.
The test system of test [11] is Mus musculus. Put plainly: Mouse active Arthus (MAA) reaction activity was determined for an ip dose of 150 mg/kg in mouse; 31-40%. The class given is functional. To be noted: route intraperitoneal.
In test [12] the test system is Mus musculus. Put plainly: Mouse active Arthus (MAA) reaction activity was determined for an peroral dose of 300 mg/kg in mouse. To be noted: route oral. The class given is functional.
Test [13] relates to Cavia porcellus. Put plainly: Tested in delayed hypersensitivity skin reaction (DHSR) after subcutaneous administration, activity reported as percent inhibition of erythema/induration of lesion; 9/24. The class given is functional. The method in brief: (§2)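 Male Hartley guinea pigs were sensitized with Mycobacterium tuberculosis in Freund's incomplete adjuvant, injected into each hind footpad and subcutaneously at the neck. After 3 weeks, 1.2 μg PPD was given intradermally. Compound in sesame oil was given sc, 3 animals per group, 30 min before and 5 h after PPD; screening dose 50 mg/kg.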

Test [14] has as its system Cavia porcellus. Put plainly: The compound was evaluated for the delayed hypersensitivity skin reaction (DHSR) activity after subcutaneous administration; 8/19.
Test [15] relates to Cavia porcellus. Put plainly: Tested in delayed hypersensitivity skin reaction (DHSR) after subcutaneous administration, activity reported as percent inhibition of erythema/induration of lesion; 13/4. The class given is functional.
Test [16] concerns Mus musculus. Put plainly: The compound was evaluated for the mouse active Arthus (MAA) reaction activity expressed as inhibitory dose after oral administration. The class given is functional. To be noted: read-out: ID50 (the source's name). The method in brief: as §1
Test [17] relates to Mus musculus. Put plainly: The compound was evaluated for the mouse active Arthus (MAA) reaction activity for an ip screening dose of 75 mg/kg; 21-30%. To be noted: route intraperitoneal. The format is functional. In a few lines:
as §1

Test [18] relates to Cavia porcellus. Put plainly: Tested in delayed hypersensitivity skin reaction (DHSR) after subcutaneous administration, activity reported as percent inhibition of erythema/induration of lesion; 14/25. The class given is functional.
Test [19] relates to Cavia porcellus. Put plainly: Tested in delayed hypersensitivity skin reaction (DHSR) after subcutaneous administration, activity reported as percent inhibition of erythema/induration of lesion; 17/49. The format is functional.
Test [20] relates to Cavia porcellus. Put plainly: Tested in delayed hypersensitivity skin reaction (DHSR) after subcutaneous administration, activity reported as percent inhibition of erythema/induration of lesion; 11/66. The class given is functional.
For test [21], the system named is Cavia porcellus. Put plainly: Tested in delayed hypersensitivity skin reaction (DHSR) after subcutaneous administration, activity reported as percent inhibition of erythema/induration of lesion; 3/4. The format is functional. In a few lines:
as §2

Test [22] concerns Cavia porcellus. Put plainly: Tested in delayed hypersensitivity skin reaction (DHSR) after subcutaneous administration, activity reported as percent inhibition of erythema/induration of lesion; 14/34. The class given is functional.
For test [23], the system named is Mus musculus. Put plainly: The compound was evaluated for the mouse active Arthus (MAA) reaction activity expressed as inhibitory dose after ip administration. The format is functional. Particulars: read-out: ID50 (the source's name). The method in brief: as §1

Usually inhibition in vivo stands for the change of the read-out against control, counted positive when it falls. A high value points to a strong effect. Turning to `Cc1ccc(/C=C2\CS(=O)(=O)CC3C2=NN(CC2CC2)C3c2ccc(C)cc2)cc1` (stereo unspecified), in the test on Mus musculus [1], the inhibition in vivo at 150 mg/kg was below 20%. In the test on Cavia porcellus [2], the Activity stood at 15.

The Inhibition is the relative decrease from the control value, in per cent. The low end stands for little suppression, the high end for strong suppression. As for `CN1CCN(CCCN2N=C3/C(=C/c4ccccc4)CSCC3C2c2ccccc2)CC1.O=C(O)/C=C\C(=O)O` (stereo unspecified), the Inhibition is 41% with Mus musculus [3] and 21% in the test with Cavia porcellus [4].

For the compound `CCCN1N=C2/C(=C/c3ccc(Cl)cc3)CSCC2C1c1ccc(Cl)cc1` (stereo unspecified), the inhibition in vivo at 150 mg/kg with Mus musculus [5] and in the test on Mus musculus [7] was 21% in each case. In addition, in the test with Cavia porcellus [6], the Activity came out at 14.

In the test on Cavia porcellus [8], `CN1CCN(CCCN2N=C3/C(=C/c4ccc([S+](C)[O-])cc4)COCC3C2c2ccc([S+](C)[O-])cc2)CC1.O=C(O)/C=C\C(=O)O` (stereo unspecified) showed an Activity of 0. In addition, the inhibition in vivo at 150 mg/kg in the test on Mus musculus [9] is below 20%.

Compound `CCCN1N=C2/C(=C/c3ccc(C)cc3)CSCC2C1c1ccc(C)cc1` (stereo unspecified) registered an Activity in the test on Cavia porcellus [10] of 11. Moreover, in the test on Mus musculus [11], the inhibition in vivo at 150 mg/kg turned out to be 31%. For the same compound, in the test on Mus musculus [12], the inhibition in vivo at 300 mg/kg is below 20%.

In the test on Cavia porcellus [13], `CC(=O)N1N=C2/C(=C/c3cccnc3)CSCC2C1c1cccnc1` (stereo unspecified) yielded an Activity of 9. Also, the inhibition in vivo at 150 mg/kg in the test with Mus musculus [9] is below 20%.

`CCCN1N=C2/C(=C/c3ccccc3C)CSCC2C1c1ccccc1C` (stereo unspecified): the Activity in the test with Cavia porcellus [14] stood at 8. The compound further registered an inhibition in vivo at 150 mg/kg in the test with Mus musculus [11] of 31%.

In turn, `CC(C)(C)c1ccc(/C=C2\CS(=O)(=O)CC3C2=NN(CCc2ccccc2)C3c2ccc(C(C)(C)C)cc2)cc1` (stereo unspecified) yielded an Activity in the test on Cavia porcellus [15] of 13. In the test on Mus musculus [16], the ED50 is above 600 mg/kg.

In the test with Mus musculus [17], `CCCn1nc(-c2ccc(C)cc2)c2c1/C(=C/c1ccc(C)cc1)CS(=O)(=O)C2` gave an inhibition in vivo at 75 mg/kg of 21%. For the same compound, in the test on Cavia porcellus [18], the Activity worked out at 14.

As to `CCCN1N=C2/C(=C/c3ccc(OC)cc3)CS(=O)(=O)CC2C1c1ccc(OC)cc1` (stereo unspecified), in the test with Cavia porcellus [19], the Activity is reported as 17. This compound came in with an inhibition in vivo at 150 mg/kg with Mus musculus [11] of 31%. In addition, the inhibition in vivo at 300 mg/kg in the test with Mus musculus [12] is below 20%.

Take `CN1CCN(CCCN2N=C3/C(=C/c4ccccc4)CSCC3C2c2ccccc2)CC1` (stereo unspecified): the Activity in the test with Cavia porcellus [20] was found to be 11. The inhibition in vivo at 150 mg/kg was determined as 21% with Mus musculus [5] and 41% in the test with Mus musculus [3].

Regarding `O=S1(=O)C/C(=C\c2ccccc2)C2=NNC(c3ccccc3)C2C1` (stereo unspecified), in the test with Mus musculus [3], testing at 150 mg/kg gave an inhibition in vivo of 41%. The compound also gave an Activity in the test on Cavia porcellus [21] of 3.

Regarding `COc1ccc(/C=C2\CSCC3C2=NN(CCCN2CCN(C)CC2)C3c2ccc(OC)cc2)cc1.O=C(O)/C=C\C(=O)O` (stereo unspecified), the Activity in the test on Cavia porcellus [22] was found to be 14. The ED50 with Mus musculus [23] was found to be 60 mg/kg. Also, the inhibition in vivo at 150 mg/kg with Mus musculus [9] is above 60%.

(Values after ChEMBL document CHEMBL1122142, “Synthesis and antiinflammatory activity of hexahydrothiopyrano[4,3-c]pyrazoles and related analogues” (J Med Chem, 1982).)
